This is an account of results in ChEMBL document CHEMBL1671676, “In vitro activity of nemonoxacin, a novel nonfluorinated quinolone, against 2,440 clinical isolates” (2009).

In brackets after ≈: the same amount, converted by molar mass. Where only a bound is given, the exact number is not on record here.

Holding throughout (format): functional
For test [1], the system named is Enterococcus faecalis. The experiment in a line: Antibacterial activity against Enterococcus faecalis assessed as percent cumulative susceptible isolates at minimum inhibitory concentration of 32 ug/ml by CLSI broth microdilution method. On the set-up: scale not given: the % may be the effect or the level left. (In broth dilution the organism is exposed to a series of concentrations in liquid medium.)

In test [2] the test system is Streptococcus pneumoniae. The experiment in a line: Antibacterial activity against penicillin-resistant Streptococcus pneumoniae assessed as percent cumulative susceptible isolates at minimum inhibitory concentration of 1 ug/ml by CLSI broth microdilution method. Also on record: scale not given: the % may be the effect or the level left.
Test [3] concerns Streptococcus pneumoniae. The experiment in a line: Antibacterial activity against Streptococcus pneumoniae assessed as percent cumulative susceptible isolates at minimum inhibitory concentration of 8 ug/ml by CLSI broth microdilution method. Also on record: scale not given: the % may be the effect or the level left.
The subject of test [4] is Staphylococcus aureus. The experiment in a line: Antibacterial activity against methicillin-resistant Staphylococcus aureus assessed as percent cumulative susceptible isolates at minimum inhibitory concentration of 8 ug/ml by CLSI broth microdilution method. Also on record: scale not given: the % may be the effect or the level left.
The test system of test [5] is Stenotrophomonas maltophilia. Description: Antibacterial activity against Stenotrophomonas maltophilia assessed as percent cumulative susceptible isolates at minimum inhibitory concentration of 0.06 ug/ml by CLSI broth microdilution method. On the set-up: scale not given: the % may be the effect or the level left.
Test [6] relates to Proteus mirabilis. The experiment in a line: Antibacterial activity against Proteus mirabilis assessed as percent cumulative susceptible isolates at minimum inhibitory concentration of 0.06 ug/ml by CLSI broth microdilution method. Also on record: scale not given: the % may be the effect or the level left.
Test [7] deals with Enterococcus faecalis. Description: Antibacterial activity against Enterococcus faecalis by CLSI M7-A7 broth microdilution method.
The nature of test [8]: Ratio of fAUC (0 to 24 hrs) in in vitro PK/PD model at 750 mg to MIC for Staphylococcus aureus.
In test [9] the test system is Enterococcus faecium. Description: (§1) Antibacterial activity against Enterococcus faecium assessed as percent cumulative susceptible isolates at minimum inhibitory concentration of […] by CLSI broth microdilution method. On the set-up: scale not given: the % may be the effect or the level left.
For test [10], the system named is Escherichia coli. The experiment in a line: Antibacterial activity against Escherichia coli assessed as percent cumulative susceptible isolates at minimum inhibitory concentration of <=[…] by CLSI broth microdilution method. On the set-up: scale not given: the % may be the effect or the level left.
In test [11] the test system is Staphylococcus epidermidis. The experiment in a line: Antibacterial activity against methicillin-susceptible Staphylococcus epidermidis assessed as percent cumulative susceptible isolates at minimum inhibitory concentration of 0.06 ug/ml by CLSI broth microdilution method. On the set-up: scale not given: the % may be the effect or the level left.
Test [12] relates to Enterococcus faecium. The experiment in a line: Antibacterial activity against Enterococcus faecium assessed as percent cumulative susceptible isolates at minimum inhibitory concentration of 128 ug/ml by CLSI broth microdilution method. On the set-up: scale not given: the % may be the effect or the level left.
The test system of a further test is Klebsiella oxytoca. Description: Antibacterial activity against Klebsiella oxytoca assessed as percent cumulative susceptible isolates at minimum inhibitory concentration of 1 ug/ml by CLSI broth microdilution method. On the set-up: scale not given: the % may be the effect or the level left.
For test [13], the system named is Pseudomonas aeruginosa. The experiment in a line: Antibacterial activity against Pseudomonas aeruginosa assessed as percent cumulative susceptible isolates at minimum inhibitory concentration of >=[…] by CLSI broth microdilution method. Also on record: scale not given: the % may be the effect or the level left.
The subject of test [14] is Pseudomonas aeruginosa. Description: Antibacterial activity against Pseudomonas aeruginosa assessed as percent cumulative susceptible isolates at minimum inhibitory concentration of 8 ug/ml by CLSI broth microdilution method. On the set-up: scale not given: the % may be the effect or the level left.
Test [15] relates to Enterococcus faecalis. Description: Antibacterial activity against Enterococcus faecalis assessed as percent cumulative susceptible isolates at minimum inhibitory concentration of 0.06 ug/ml by CLSI broth microdilution method. Also on record: scale not given: the % may be the effect or the level left.
For test [16], the system named is Pseudomonas aeruginosa. The experiment in a line: Antibacterial activity against Pseudomonas aeruginosa assessed as percent cumulative susceptible isolates at minimum inhibitory concentration of 4 ug/ml by CLSI broth microdilution method. On the set-up: scale not given: the % may be the effect or the level left.
Test [17] deals with Staphylococcus aureus. The experiment in a line: Antibacterial activity against community-associated methicillin-resistant Staphylococcus aureus by CLSI M7-A7 broth microdilution method. An outline of the steps:
(§2)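 Clinical isolates tested by CLSI broth microdilution using 96-well panels of doubling drug dilutions in cation-adjusted Mueller-Hinton broth with 5% lysed horse blood. MIC was read from these panels. Panel quality control used CLSI ATCC strains, including S. pneumoniae 49619, S. aureus 29213, E. faecalis 29212 and E. coli 25922. Cumulative percentages of isolates were tabulated at each MIC.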

In test [18] the test system is Klebsiella pneumoniae. Description: Antibacterial activity against Klebsiella pneumoniae assessed as percent cumulative susceptible isolates at minimum inhibitory concentration of 8 ug/ml by CLSI broth microdilution method. On the set-up: scale not given: the % may be the effect or the level left.
Test [19] deals with Staphylococcus aureus. Description: Antibacterial activity against methicillin-susceptible Staphylococcus aureus assessed as percent cumulative susceptible isolates at minimum inhibitory concentration of […] by CLSI broth microdilution method. Also on record: scale not given: the % may be the effect or the level left.
Test [20] relates to Staphylococcus aureus. Description: Antibacterial activity against non-levofloxacin susceptible Staphylococcus aureus assessed as percent cumulative susceptible isolates at minimum inhibitory concentration of […] by CLSI broth microdilution method. Also on record: scale not given: the % may be the effect or the level left.
Test [21] has as its system Staphylococcus epidermidis. Description: Antibacterial activity against methicillin-susceptible Staphylococcus epidermidis assessed as percent cumulative susceptible isolates at minimum inhibitory concentration of 0.03 ug/ml by CLSI broth microdilution method. On the set-up: scale not given: the % may be the effect or the level left.
The nature of test [22]: Ratio of fAUC (0 to 24 hrs) in in vitro PK/PD model at 750 mg to MIC for penicillin-resistant Streptococcus pneumoniae.
For test [23], the system named is Proteus mirabilis. The experiment in a line: Antibacterial activity against Proteus mirabilis assessed as percent cumulative susceptible isolates at minimum inhibitory concentration of 1 ug/ml by CLSI broth microdilution method. Also on record: scale not given: the % may be the effect or the level left.
Test [24] deals with Enterococcus faecium. The test is described as §1. On the set-up: scale not given: the % may be the effect or the level left. The source holds these as a separate data set.
Test [25] deals with Klebsiella pneumoniae. The experiment in a line: Antibacterial activity against Klebsiella pneumoniae assessed as percent cumulative susceptible isolates at minimum inhibitory concentration of 128 ug/ml by CLSI broth microdilution method. On the set-up: scale not given: the % may be the effect or the level left.
Test [26] deals with Stenotrophomonas maltophilia. Description: Antibacterial activity against Stenotrophomonas maltophilia assessed as percent cumulative susceptible isolates at minimum inhibitory concentration of 64 ug/ml by CLSI broth microdilution method. On the set-up: scale not given: the % may be the effect or the level left.
Test [27] deals with Streptococcus pneumoniae. Description: Antibacterial activity against penicillin-resistant Streptococcus pneumoniae by CLSI M7-A7 broth microdilution method. A digest of the protocol: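 Broth microdilution per CLSI guidelines on clinical isolates, using panels of doubling drug dilutions in cation-adjusted Mueller-Hinton broth with 5% lysed horse blood. MIC read per CLSI, and cumulative percentage of isolates inhibited at each concentration tabulated.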

In test [28] the test system is Klebsiella pneumoniae. The experiment in a line: Antibacterial activity against Klebsiella pneumoniae assessed as percent cumulative susceptible isolates at minimum inhibitory concentration of 64 ug/ml by CLSI broth microdilution method. Also on record: scale not given: the % may be the effect or the level left.
Test [29] has as its system Staphylococcus aureus. The experiment in a line: Antibacterial activity against hospital-associated methicillin-resistant Staphylococcus aureus assessed as percent cumulative susceptible isolates at minimum inhibitory concentration of 2 ug/ml by CLSI broth microdilution method. On the set-up: scale not given: the % may be the effect or the level left. A digest of the protocol: as §2

In test [30] the test system is Escherichia coli. The experiment in a line: Antibacterial activity against Escherichia coli assessed as percent cumulative susceptible isolates at minimum inhibitory concentration of >=[…] by CLSI broth microdilution method. Also on record: scale not given: the % may be the effect or the level left.
Test [31] deals with Staphylococcus aureus. Description: Antibacterial activity against hospital-associated methicillin-resistant Staphylococcus aureus assessed as percent cumulative susceptible isolates at minimum inhibitory concentration of 4 ug/ml by CLSI broth microdilution method. Also on record: scale not given: the % may be the effect or the level left.
Test [32] has as its system Staphylococcus epidermidis. The experiment in a line: Antibacterial activity against methicillin-susceptible Staphylococcus epidermidis assessed as percent cumulative susceptible isolates at minimum inhibitory concentration of 0.5 ug/ml by CLSI broth microdilution method. Also on record: scale not given: the % may be the effect or the level left.
Test [33] concerns Klebsiella pneumoniae. The experiment in a line: Antibacterial activity against Klebsiella pneumoniae assessed as percent cumulative susceptible isolates at minimum inhibitory concentration of <=[…] by CLSI broth microdilution method. Also on record: scale not given: the % may be the effect or the level left.
Test [34] has as its system Staphylococcus aureus. The experiment in a line: Antibacterial activity against hospital-associated methicillin-resistant Staphylococcus aureus by CLSI M7-A7 broth microdilution method. A digest of the protocol:
as §2

Test [35] relates to Escherichia coli. The experiment in a line: Antibacterial activity against Escherichia coli assessed as percent cumulative susceptible isolates at minimum inhibitory concentration of 128 ug/ml by CLSI broth microdilution method. Also on record: scale not given: the % may be the effect or the level left.
Test [36] has as its system Staphylococcus aureus. The experiment in a line: Antibacterial activity against non-levofloxacin susceptible Staphylococcus aureus assessed as percent cumulative susceptible isolates at minimum inhibitory concentration of 2 ug/ml by CLSI broth microdilution method. Also on record: scale not given: the % may be the effect or the level left.

On to `C[C@H]1COc2c(N3CCN(C)CC3)c(F)cc3c(=O)c(C(=O)O)cn1c23.C[C@H]1COc2c(N3CCN(C)CC3)c(F)cc3c(=O)c(C(=O)O)cn1c23.O` [LEVOFLOXACIN], for which the Activity with Enterococcus faecalis [1] is given as 100%; in the test with Streptococcus pneumoniae [2], 90.6%; in the test with Streptococcus pneumoniae [3], 99.5%; with Staphylococcus aureus [4], 22.8%; in test [5] it was 3.8%; in the test with Proteus mirabilis [6] it was 33.3%.

In general, MIC90 refers to the lowest concentration that inhibits either 90% of growth or 90% of the strains tested, depending on the study. As usually defined, the MIC50 is the lowest concentration that inhibits either 50% of growth or 50% of the strains tested, depending on the study. As usually defined, the MIC is the least concentration at which growth counts as inhibited. `COc1c(N2C[C@@H](C)C[C@H](N)C2)ccc2c(=O)c(C(=O)O)cn(C3CC3)c12` [NEMONOXACIN]: the MIC90 in the test on Enterococcus faecalis [7] is 1 µg/mL (≈ 2.69 µM); with Staphylococcus aureus [17], 0.5 µg/mL (≈ 1.35 µM); in the test on Streptococcus pneumoniae [27], 0.03 µg/mL (≈ 0.0808 µM). In addition, the RatioAUC/MIC in test [8] is 393; in test [22] it was > 393. The Activity stood at 15.8% in the test on Enterococcus faecium [9]; 0.2% in the test on Escherichia coli [10]; 58.1% in test [11]; 100% with Enterococcus faecium [12]; 100% with Klebsiella oxytoca; 100% with Pseudomonas aeruginosa [13]. In addition, the Activity is reported as 78.8% in the test with Pseudomonas aeruginosa [14]; 18.5% in the test with Enterococcus faecalis [15]; 78.1% with Pseudomonas aeruginosa [16]; 95% in the test on Klebsiella pneumoniae [18]; 30.5% in the test with Staphylococcus aureus [19]; 8.9% with Staphylococcus aureus [20]. For the same molecule, the Activity in [21] came out at 53.5%; in the test with Proteus mirabilis [23], 75.8%; in the test with Enterococcus faecium [24], 28.9%; in the test with Klebsiella pneumoniae [25], 100%; in [26] it was 100%; in the test on Klebsiella pneumoniae [28] it was 98.5%. For the same molecule, the Activity in the test with Staphylococcus aureus [29] was determined as 22.2%; in the test with Escherichia coli [30], 100%; in the test with Staphylococcus aureus [31] it was 57.6%; in test [32], 93%; in the test with Klebsiella pneumoniae [33] it was 0.5%; in the test on Escherichia coli [35], 99.3%. Also, the Activity in the test with Staphylococcus aureus [36] came out at 36.1%. In the test on Staphylococcus aureus [17], this molecule returned an MIC50 of 0.25 µg/mL (≈ 0.673 µM). Moreover, the MIC in the test on Staphylococcus aureus [34] was ≥ 4 µg/mL.
